Measured values from ChEMBL document CHEMBL1155144, “Cytoplasmic-membrane anchoring of a class A beta-lactamase and its capacity in manifesting antibiotic resistance” (2007).
Values after ≈ are worked out from the molar mass of the structure shown.

Key:
Assay type in all cases: functional
Escherichia coli [1] = test: Antimicrobial activity against Escherichia coli JM83 harboring pACYC184-TEM by serial dilution method
Outline: (§1)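 Broth serial dilution in LB medium, microtitre format; inoculum 5 x 10^5 CFU/ml; incubated with antibiotic overnight at 37°C; MIC read after overnight growth.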

Escherichia coli [2] = test: Antimicrobial activity against Escherichia coli JM83 by serial dilution method; outline: as §1
Escherichia coli [3] = test: Antimicrobial activity against Escherichia coli JM83 harboring pACYC184-ATEM by serial dilution method; outline: as §1

Row | SMILES | MIC (Escherichia coli [1]) [µg/mL] | MIC (Escherichia coli [2]) [µg/mL] | MIC (Escherichia coli [3]) [µg/mL]
1 | CC1(C)S[C@@H]2[C@H](NC(=O)[C@H](N)c3ccccc3)C(=O)N2[C@H]1C(=O)O [AMPICILLIN] | 4000 (≈ 11400 µM) | 4 (≈ 11.4 µM) | 4000 (≈ 11400 µM)
2 | CC(C)(O/N=C(\C(=O)N[C@@H]1C(=O)N2C(C(=O)[O-])=C(C[n+]3ccccc3)CS[C@H]12)c1csc(N)n1)C(=O)O [CEFTAZIDIME] | 0.3 (≈ 0.549 µM) | 0.3 (≈ 0.549 µM) | 0.3 (≈ 0.549 µM)
3 | O=C(Cc1cccs1)N[C@@H]1C(=O)N2C(C(=O)[O-])=C(C[n+]3ccccc3)CS[C@H]12 [CEPHALORIDINE] | 32 (≈ 77 µM) | 2 (≈ 4.81 µM) | 32 (≈ 77 µM)
4 | CC(=O)OCC1=C(C(=O)O)N2C(=O)[C@@H](NC(=O)Cc3cccs3)[C@H]2SC1 [CEPHALOTHIN] | 64 (≈ 161 µM) | 4 (≈ 10.1 µM) | 64 (≈ 161 µM)
5 | Cc1onc(-c2ccccc2)c1C(=O)N[C@@H]1C(=O)N2[C@@H]1SC(C)(C)[C@@H]2C(=O)O [OXACILLIN] | 64 (≈ 159 µM) | 2 (≈ 4.98 µM) | 8000 (≈ 19900 µM)
